Laboratory results reported in ChEMBL document CHEMBL4364341, “Radiosensitization of Head and Neck Squamous Cell Carcinoma (HNSCC) by a Podophyllotoxin” (ACS Med Chem Lett, 2019).
Calls of active or inactive are those of the source. The rule behind the calls is not given here.

Legend:
FaDu [1] = assay: Synergistic induction of cell cycle arrest in human FADU cells assessed as decrease in cyclin B1 at 0.5 uM followed by irradiation with 5 Gy IR incubated for 48 hrs by immunoblot analysis; type: functional, cell-based
Procedure, shortened: (§1)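 FaDu cells received drug, 5 Gy IR, or both; vehicle-only controls. Lysates collected after 48 h and immunoblotted with primary antibodies to NRF2, cyclin B1, CDK1, Bax and Bcl-2. Membranes stripped and reprobed for beta-actin as loading control.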

FaDu [2] = assay: Synergistic antiproliferative activity against human FADU cells assessed as combination index at 5 uM preincubated for 1 hr followed by irradiation with 5 Gy IR and measured after 6 days by MTT assay; type: functional
Procedure, shortened: (§2)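 Combination index was calculated by the Chou–Talalay median-effect method from the 6-day MTT viability data of the single-plate compound/X-ray (2.5, 5, 10 Gy) design. CI < 1 denotes synergy, CI = 1 additivity and CI > 1 antagonism.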

FaDu [3] = assay: Induction of apoptosis in human FADU cells assessed as increase in Bax at 0.5 uM followed by irradiation with 5 Gy IR incubated for 48 hrs by immunoblot analysis; type: functional, cell-based
Procedure, shortened: (§3)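 FaDu cells received compound at 0.5 μM, 5 Gy IR, or both. After 48 h, lysates were immunoblotted for NRF2, cyclin B1, CDK1, Bax and Bcl-2. Membranes were then stripped and reprobed for β-actin as the loading control.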

SCC-25 [4] = assay: Synergistic antiproliferative activity against human SCC25 cells assessed as combination index at 0.05 uM preincubated for 1 hr followed by irradiation with 10 Gy IR and measured after 6 days by MTT assay; type: functional
Procedure, shortened: (§4)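 SCC-25 cells grown in DMEM with 10% FBS at 37 °C, 5% CO2, seeded 1000 cells/well in 96-well plates and left 24 h. Drug in DMSO, diluted in complete medium, added 1 h before X-irradiation. A movable 5 mm lead shield gave 0, 2.5, 5 or 10 Gy on one plate. After 6 days, MTT readout at 570 nm. Combination index by Chou–Talalay from viability data.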

FaDu [5] = assay: Antiproliferative activity against human FADU cells assessed as fractional inhibition at 0.05 uM after 6 days in absence of irradiation by MTT assay; type: functional
Procedure, shortened: (§5)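 FaDu or SCC-25 cells were grown in DMEM with 10% FBS at 37 °C and 5% CO2. They were seeded at 1000 cells/well in 96-well plates for 24 h, then dosed with compound (fresh DMSO stock diluted in medium) or vehicle. After 1 h, X-rays were given with a sliding 5 mm lead shield, so one plate held 0, 2.5, 5 and 10 Gy columns. After 6 days, MTT (0.5 mg/mL, 45 min) was added, then DMSO, and A570 was read. Values were normalised to the unirradiated vehicle control. Fractional inhibition = 1 − surviving fraction.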

FaDu [6] = assay: Synergistic induction of apoptosis in human FADU cells assessed as decrease in Bcl2 at 0.5 uM followed by irradiation with 5 Gy IR incubated for 48 hrs by immunoblot analysis; type: functional, cell-based; procedure, shortened: as §1
FaDu [7] = assay: Synergistic antiproliferative activity against human FADU cells assessed as combination index at 0.005 uM preincubated for 1 hr followed by irradiation with 10 Gy IR and measured after 6 days by MTT assay; type: functional; procedure, shortened: as §2
SCC-25 [8] = assay: Synergistic antiproliferative activity against human SCC25 cells assessed as reduction in colony formation unit followed by irradiation with 5 Gy IR and measured after 10 to 14 days by crystal violet staining based assay; type: functional, cell-based
SCC-25 [9] = assay: Synergistic antiproliferative activity against human SCC25 cells assessed as fractional inhibition at 0.05 uM preincubated for 1 hr followed by irradiation with 2.5 Gy IR and measured after 6 days by MTT assay (reference value: 0.011); type: functional
Procedure, shortened: (§6)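 SCC-25 cells seeded 1000/well in 96-well plates in DMEM/10% FBS and left 24 h. Drug or vehicle added, then after 1 h X-irradiated to 2.5, 5 or 10 Gy on one plate using a shifted lead shield. Plates incubated 6 days, then MTT (0.5 mg/mL, 45 min), DMSO solubilisation, absorbance at 570 nm. Fractional inhibition = 1 − fraction of surviving cells.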

FaDu [10] = assay: Induction of apoptosis in human FADU cells assessed as decrease in Bcl2 at 0.5 uM incubated for 48 hrs by immunoblot analysis; type: functional, cell-based; procedure, shortened: as §3
SCC-25 [11] = assay: Synergistic antiproliferative activity against human SCC25 cells assessed as fractional inhibition at 0.05 uM preincubated for 1 hr followed by irradiation with 10 Gy IR and measured after 6 days by MTT assay (reference value: 0.347); type: functional; procedure, shortened: as §6
SCC-25 [12] = assay: Synergistic antiproliferative activity against human SCC25 cells assessed as fractional inhibition at 5 uM preincubated for 1 hr followed by irradiation with 10 Gy IR and measured after 6 days by MTT assay (reference value: 0.347); type: functional; procedure, shortened: as §6
FaDu [13] = assay: Synergistic antiproliferative activity against human FADU cells assessed as fractional inhibition at 5 uM preincubated for 1 hr followed by irradiation with 10 Gy IR and measured after 6 days by MTT assay (reference value: 0.388); type: functional; procedure, shortened: as §5
FaDu [14] = assay: Inhibition of colony formation in human FADU cells incubated for 10 to 14 days by crystal violet staining based assay; type: functional, cell-based
FaDu [15] = assay: Induction of cell cycle arrest in human FADU cells assessed as decrease in cyclin B1 at 0.5 uM incubated for 48 hrs by immunoblot analysis; type: functional, cell-based; procedure, shortened: as §3
FaDu [16] = assay: Synergistic induction of cell cycle arrest in human FADU cells assessed as decrease in CDK1 at 0.5 uM followed by irradiation with 5 Gy IR incubated for 48 hrs by immunoblot analysis; type: functional, cell-based; procedure, shortened: as §1
FaDu [17] = assay: Synergistic induction of cell cycle arrest in human FADU cells assessed as decrease in accumulation at S phase at 0.5 uM followed irradiation with 5Gy IR incubated for 24 hrs by propidium iodide staining based flow cytometry; type: functional
Procedure, shortened: (§7)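 FaDu or SCC-25 cells, untreated, given 5 Gy IR, drug, or drug plus 5 Gy. Cell-cycle distribution by propidium iodide staining and flow cytometry at 6 h and 24 h after treatment. G0/G1, S and G2/M fractions compared with control by t test.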

FaDu [18] = assay: Synergistic induction of cell cycle arrest in human FADU cells at 0.5 uM followed by irradiation with 5Gy IR incubated for 6 hrs by propidium iodide staining based flow cytometry; type: functional; procedure, shortened: as §7
FaDu [19] = assay: Synergistic antiproliferative activity against human FADU cells assessed as fractional inhibition at 0.05 uM preincubated for 1 hr followed by irradiation with 2.5 Gy IR and measured after 6 days by MTT assay (reference value: 0.131); type: functional; procedure, shortened: as §5
FaDu [20] = assay: Synergistic antiproliferative activity against human FADU cells assessed as combination index at 0.05 uM preincubated for 1 hr followed by irradiation with 5 Gy IR and measured after 6 days by MTT assay; type: functional; procedure, shortened: as §2
SCC-25 [21] = assay: Synergistic antiproliferative activity against human SCC25 cells assessed as combination index at 5 uM preincubated for 1 hr followed by irradiation with 5 Gy IR and measured after 6 days by MTT assay; type: functional; procedure, shortened: as §4
SCC-25 [22] = assay: Antiproliferative activity against human SCC25 cells assessed as fractional inhibition at 0.005 uM after 6 days in absence of irradiation by MTT assay; type: functional; procedure, shortened: as §5
FaDu [23] = assay: Synergistic antiproliferative activity against human FADU cells assessed as fractional inhibition at 5 uM preincubated for 1 hr followed by irradiation with 5 Gy IR and measured after 6 days by MTT assay (reference value: 0.097); type: functional; procedure, shortened: as §5

## COc1ccc2c(c1)N(CCO)C1=C(C(=O)OC1)C2c1ccccc1 (stereo not drawn)
FaDu [1]
  Activity: Active
FaDu [2]
  CI: 0.324
FaDu [3]
  Activity: Active
SCC-25 [4]
  CI: 1.056
FaDu [5]
  fractional inhibitory concentration index (FICI): 0.186
FaDu [6]
  Activity: Active
FaDu [7]
  CI: 0.856
SCC-25 [8]
  inhibition: Dose-dependent effect
SCC-25 [9]
  fractional inhibitory concentration index (FICI): 0.74
FaDu [10]
  Activity: Active
SCC-25 [11]
  fractional inhibitory concentration index (FICI): 0.379
SCC-25 [12]
  fractional inhibitory concentration index (FICI): 0.71
FaDu [13]
  fractional inhibitory concentration index (FICI): 0.681
FaDu [14]
  IC50: 6.5 µM
FaDu [15]
  Activity: Active
FaDu [16]
  Activity: Active
FaDu [17]
  Activity: Active
FaDu [18]
  Activity: inactive
FaDu [19]
  fractional inhibitory concentration index (FICI): 0.383
FaDu [20]
  CI: 1.18
SCC-25 [21]
  CI: 0.652
SCC-25 [22]
  fractional inhibitory concentration index (FICI): 0.009
FaDu [23]
  fractional inhibitory concentration index (FICI): 0.633
